Source: ChEMBL document CHEMBL1145915, “Molecular model of the alpha(IIb)beta(3) integrin” (J Med Chem, 2003)
pIC50: −log10 of the molar value.

biological target: Integrin alpha-V/beta-3 (Homo sapiens, UniProt P05106+P06756); experiment: Inhibition of binding to human Vitronectin receptor (integrin alphaV-beta3); type: protein-complex assay
Procedure, shortened: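 Scintillation proximity binding assay with lyophilized wheat germ agglutinin SPA beads. Receptor was αvβ3 integrin purified from HEK 293 cells overexpressing human recombinant αvβ3. Tracer was a 125I-labeled ligand, and test compounds were scored by displacement of its binding.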

Chain of Integrin alpha-V/beta-3 (P05106 27-788 limits assumed): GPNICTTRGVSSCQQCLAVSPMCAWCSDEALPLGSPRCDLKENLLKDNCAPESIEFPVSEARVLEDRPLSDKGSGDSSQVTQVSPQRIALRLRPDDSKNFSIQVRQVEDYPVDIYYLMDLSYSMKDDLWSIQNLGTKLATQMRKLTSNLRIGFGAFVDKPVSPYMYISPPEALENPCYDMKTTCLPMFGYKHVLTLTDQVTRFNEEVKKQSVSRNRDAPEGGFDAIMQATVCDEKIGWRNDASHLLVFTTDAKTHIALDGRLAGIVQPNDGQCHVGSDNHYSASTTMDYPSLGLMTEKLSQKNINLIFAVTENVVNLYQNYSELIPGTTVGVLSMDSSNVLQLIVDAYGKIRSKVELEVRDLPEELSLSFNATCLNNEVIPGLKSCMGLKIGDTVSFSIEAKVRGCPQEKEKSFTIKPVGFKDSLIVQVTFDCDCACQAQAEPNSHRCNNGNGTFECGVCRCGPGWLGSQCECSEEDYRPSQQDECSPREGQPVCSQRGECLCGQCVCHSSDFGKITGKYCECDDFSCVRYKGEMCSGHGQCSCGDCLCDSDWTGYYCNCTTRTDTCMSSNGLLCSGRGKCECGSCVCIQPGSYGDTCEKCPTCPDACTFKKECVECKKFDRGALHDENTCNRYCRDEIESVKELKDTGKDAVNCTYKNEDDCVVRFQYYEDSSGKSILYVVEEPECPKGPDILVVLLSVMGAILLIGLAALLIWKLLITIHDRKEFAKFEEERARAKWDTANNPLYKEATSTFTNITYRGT
Chain of Integrin alpha-V/beta-3 (P06756 31-889 limits assumed): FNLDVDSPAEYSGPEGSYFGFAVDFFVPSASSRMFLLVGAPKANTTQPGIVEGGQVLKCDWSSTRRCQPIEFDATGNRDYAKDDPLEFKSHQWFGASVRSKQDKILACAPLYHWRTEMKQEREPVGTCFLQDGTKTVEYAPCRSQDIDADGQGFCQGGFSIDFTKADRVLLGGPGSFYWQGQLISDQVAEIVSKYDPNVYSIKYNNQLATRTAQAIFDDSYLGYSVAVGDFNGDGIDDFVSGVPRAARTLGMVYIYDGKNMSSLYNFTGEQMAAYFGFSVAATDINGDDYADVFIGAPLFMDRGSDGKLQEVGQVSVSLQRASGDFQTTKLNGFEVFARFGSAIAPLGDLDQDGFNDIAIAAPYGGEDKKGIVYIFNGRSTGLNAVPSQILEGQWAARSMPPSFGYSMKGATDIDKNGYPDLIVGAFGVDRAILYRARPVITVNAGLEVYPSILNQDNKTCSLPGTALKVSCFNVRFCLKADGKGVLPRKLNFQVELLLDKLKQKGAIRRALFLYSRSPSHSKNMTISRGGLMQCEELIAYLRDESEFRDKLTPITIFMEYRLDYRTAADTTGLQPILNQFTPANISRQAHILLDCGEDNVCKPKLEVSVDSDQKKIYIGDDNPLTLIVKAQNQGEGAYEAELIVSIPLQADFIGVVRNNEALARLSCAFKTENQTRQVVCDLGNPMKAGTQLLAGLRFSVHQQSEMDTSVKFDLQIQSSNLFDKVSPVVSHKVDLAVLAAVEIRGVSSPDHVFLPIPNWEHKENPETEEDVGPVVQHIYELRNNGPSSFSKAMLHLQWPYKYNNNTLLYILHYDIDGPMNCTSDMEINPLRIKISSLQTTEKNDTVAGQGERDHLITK
Chain of Integrin alpha-V/beta-3 (P06756 891-1048 limits assumed): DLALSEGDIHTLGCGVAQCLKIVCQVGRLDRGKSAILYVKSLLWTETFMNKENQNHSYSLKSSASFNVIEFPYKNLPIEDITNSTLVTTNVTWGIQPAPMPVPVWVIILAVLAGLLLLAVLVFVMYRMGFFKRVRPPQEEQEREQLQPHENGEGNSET

Question: How did the pIC50 turn out when `O=C(NC[C@H](NS(=O)(=O)c1ccccc1)C(=O)O)c1ccc(N2CCNCC2)cc1` was run?
Answer: Its pIC50 is less than 6.00.

Question: `O=C(O)CC(NC(=O)CCCCc1ccc2c(n1)NCCC2)c1cncnc1` (stereo not drawn) was tested. Which pIC50 did it give?
Answer: Its pIC50 is 8.48.

Question: How did the pIC50 turn out when `Nc1cccc(CCc2ccc(C(=O)NC[C@H](NS(=O)(=O)c3ccccc3)C(=O)O)cc2)n1` was run?
Answer: Its pIC50 is 10.10.

Question: With `CCCCS(=O)(=O)N[C@@H](Cc1ccc(OCCCCC2CCNCC2)cc1)C(=O)O` [TIROFIBAN] as the compound, how does the pIC50 read?
Answer: The pIC50 was less than 6.00.

Question: With `O=C(NC[C@H](NS(=O)(=O)c1ccccc1)C(=O)O)c1ccc(OCCC2CCNCC2)cc1` as the compound, how does the pIC50 read?
Answer: The pIC50 was less than 6.00.

Question: How did the pIC50 turn out when `CC1(C)[C@@H]2CC[C@@]1(CS(=O)(=O)N[C@@H](CNC(=O)c1ccc(CCc3ccc4c(n3)NCCC4)cc1)C(=O)O)C(=O)C2` was run?
Answer: Its pIC50 is 9.96.

Question: `N=C(N)NCCC[C@H](N)C(=O)NCC(=O)N[C@@H](CC(=O)O)C(=O)O` was tested. Which pIC50 did it give?
Answer: Its pIC50 is less than 5.00.

biological target: Integrin alpha-IIb/beta-3 (Homo sapiens, UniProt P05106+P08514); experiment: Inhibition of human alphaIIb-beta3 integrin in platelet aggregation assay
Sequence (P05106 27-788 limits assumed): as the sequence (P05106 27-788 limits assumed) above
Sequence (P08514 32-887 limits assumed): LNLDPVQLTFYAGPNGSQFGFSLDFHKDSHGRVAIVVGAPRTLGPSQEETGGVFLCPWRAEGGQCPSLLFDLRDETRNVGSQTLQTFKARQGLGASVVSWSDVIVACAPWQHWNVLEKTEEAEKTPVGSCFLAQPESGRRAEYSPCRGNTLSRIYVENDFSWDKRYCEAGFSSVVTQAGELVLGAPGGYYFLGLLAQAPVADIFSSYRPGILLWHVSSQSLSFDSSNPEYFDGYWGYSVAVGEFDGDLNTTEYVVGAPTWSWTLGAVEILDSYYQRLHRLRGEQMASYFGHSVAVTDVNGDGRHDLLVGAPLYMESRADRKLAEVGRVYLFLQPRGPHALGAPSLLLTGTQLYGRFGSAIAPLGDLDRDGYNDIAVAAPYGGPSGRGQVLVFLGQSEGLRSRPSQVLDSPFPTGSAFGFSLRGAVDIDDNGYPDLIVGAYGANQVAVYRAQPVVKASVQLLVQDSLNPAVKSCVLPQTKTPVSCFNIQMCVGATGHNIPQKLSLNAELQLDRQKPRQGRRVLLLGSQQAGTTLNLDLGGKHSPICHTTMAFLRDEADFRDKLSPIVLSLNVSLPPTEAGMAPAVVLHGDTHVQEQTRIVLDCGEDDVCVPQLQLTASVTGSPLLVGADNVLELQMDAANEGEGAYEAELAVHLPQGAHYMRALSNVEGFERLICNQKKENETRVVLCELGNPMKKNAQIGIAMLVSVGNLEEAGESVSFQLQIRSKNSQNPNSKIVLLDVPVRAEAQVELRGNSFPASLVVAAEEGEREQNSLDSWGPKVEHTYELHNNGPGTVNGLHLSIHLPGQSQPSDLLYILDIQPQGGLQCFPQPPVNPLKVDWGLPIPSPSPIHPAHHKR
Sequence (P08514 891-1039 limits assumed): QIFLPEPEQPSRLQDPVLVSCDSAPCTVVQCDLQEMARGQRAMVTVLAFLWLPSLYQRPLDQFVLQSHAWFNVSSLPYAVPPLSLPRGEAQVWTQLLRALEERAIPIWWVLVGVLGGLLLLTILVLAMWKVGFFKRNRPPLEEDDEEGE

Question: How did the pIC50 turn out when `O=C(NC[C@H](NS(=O)(=O)c1ccccc1)C(=O)O)c1ccc(OCCC2CCNCC2)cc1` was run?
Answer: The pIC50 was 8.00.
